SUMO1-SIM PPI: modulators of SUMO1 protein-protein interactions, primary screen, biochemical, uHTS; SUMO1 binding to a labelled peptide, TR-FRET, 1 h; inhibition, % at 20 µM; hit rate 0.33% among 360,000; in the data active = inhibition above about 37%
Target sequence (P63165 whole entry, looked up): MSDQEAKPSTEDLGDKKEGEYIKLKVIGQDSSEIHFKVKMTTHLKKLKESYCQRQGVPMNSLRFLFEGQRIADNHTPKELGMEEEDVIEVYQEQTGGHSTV
DNMT1 block: human DNMT1 methyltransferase inhibitors, primary screen, biochemical, molecular beacon, fluorescence, HinP1I cleavage, uHTS | AID 588458, 2011 | DNA (cytosine-5)-methyltransferase 1 (Homo sapiens), P26358 | hit rate 0.83% among 360,000 | inhibition (reported as % activation of signal), % at 10 µM; in the data active = inhibition above about 50%
STEP inh: STEP phosphatase inhibitors, primary screen, biochemical, fluorescence intensity, uHTS; Tyrosine-protein phosphatase non-receptor type 5 (Homo sapiens), P54829; recombinant STEP, OMFP fluorogenic substrate; inhibition, % at 20 µM; hit rate 0.25% among 360,000; AID 588621, 2011;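 active = inhibition at 20 µM, scaled per plate between control wells, above about 37%, limit read from the data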;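 note: 0% = DMSO with enzyme and substrate and 100% = substrate only without enzyme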
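Also added – OMFP at 25 µM · Test system – STEP tyrosine phosphatase · Technique – FITC-channel fluorescence of OMFP product · Schedule – 20 min at room temperature, dark · Evaluation – control-normalized % inhibition with plate pattern correction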
Scp1 inh: Scp-1 phosphatase inhibitors, primary screen, biochemical, colorimetric, uHTS; Recombinant Scp1, phosphopeptide, malachite green phosphate absorbance; inhibition, % at 20 µM; hit rate 0.88% among 340,000;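 active = inhibition above about 50% at 20 µM, limit read from the data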;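 note: plate controls were DMSO wells with enzyme for no effect and wells lacking enzyme for full effect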
Target sequence (Q9GZU7 76-261 limits assumed): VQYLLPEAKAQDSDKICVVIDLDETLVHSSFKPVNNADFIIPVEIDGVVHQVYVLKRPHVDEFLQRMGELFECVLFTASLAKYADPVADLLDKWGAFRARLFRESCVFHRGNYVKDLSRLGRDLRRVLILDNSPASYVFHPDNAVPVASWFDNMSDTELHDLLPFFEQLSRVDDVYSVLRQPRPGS
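Assay system: SCP-1 catalytic fragment, aa 76-261 | Buffer or medium: Tris acetate buffer pH 5.5 with MgCl2 and Tween-20 | Compound: One concentration, 20 µM, with 1.0% DMSO | Also added: Phospho 17-mer peptide substrate | Signal: Absorbance at 630 nm | Incubation: 45 min enzyme reaction at room temperature | Measure: % inhibition of SCP-1 phosphate liberation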
Rpn11 block: Rpn11 (PSMD14) deubiquitinase inhibitors, primary screen, biochemical, fluorescence polarization, uHTS | AID 588493, 2011 | hit rate 0.59% among 360,000 | human 26S proteasome, Ub4-pepOG fluorescence polarization; 20S core pre-blocked with epoxomicin | inhibition, % at 20 µM | 26S proteasome non-ATPase regulatory subunit 14 (Homo sapiens), O00487;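 active = inhibition at 20 µM, scaled to each plate's controls, above about 33%, limit read from the data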
Target sequence (O00487 whole entry, looked up): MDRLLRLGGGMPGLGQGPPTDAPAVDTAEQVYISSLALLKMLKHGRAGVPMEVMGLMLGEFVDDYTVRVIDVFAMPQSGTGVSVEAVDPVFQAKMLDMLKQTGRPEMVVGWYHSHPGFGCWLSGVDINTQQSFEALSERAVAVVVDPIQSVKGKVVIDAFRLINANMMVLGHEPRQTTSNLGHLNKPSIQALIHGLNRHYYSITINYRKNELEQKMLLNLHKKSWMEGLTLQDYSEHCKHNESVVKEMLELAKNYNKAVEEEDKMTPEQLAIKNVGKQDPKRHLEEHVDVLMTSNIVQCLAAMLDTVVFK
LMPTP inh: LMPTP phosphatase inhibitors, primary screen, biochemical, fluorescence intensity, uHTS; inhibition, % at 20 µM; hit rate 0.22% among 360,000; recombinant LMPTP-A, OMFP fluorogenic substrate; Low molecular weight phosphotyrosine protein phosphatase (Homo sapiens), P24666;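 active = compounds that cut the enzyme signal by at least half of the control window in the single-dose screen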;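 note: plate controls were DMSO wells with enzyme plus substrate for no effect and substrate without enzyme for full effect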
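Assay system: LMPTP-A phosphatase enzyme | Input: 0.625 nM enzyme | Also added: Fluorogenic phosphatase substrate OMFP at 400 µM final | Compound dosing: One test concentration per compound, 20 µM, with 3% DMSO overall | Schedule: 50 min enzyme reaction at room temperature, protected from light | Signal: Fluorescence intensity | Benchmarks: no-enzyme and uninhibited controls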
The depositor's hits bear a star; nt = no result given. An excerpt weighted towards active compounds, which were near 2.3% of everything screened.

SMILES	SUMO1-SIM PPI	DNMT1 block	STEP inh	Scp1 inh	Rpn11 block	LMPTP inh
O=C1c2ccc(Cl)cc2S(=O)(=O)c2cccc(C(=O)N3CCN(c4ncc(Br)cn4)CC3)c21	-26	-4	2	-6	0	1
O=C1/C(=C/c2ccc3c(c2)OCO3)Oc2cc(OCC(=O)N3CCC[C@H]3C(=O)O)ccc21	-8	-2	0	4	16	-1
Cc1ccccc1NC1=C/C(=N\S(=O)(=O)c2ccc(C(=O)O)cc2)c2ccccc2C1=O	69*	72*	20	2	3	9
COc1ccccc1C(=O)COC(=O)c1cc(=O)[nH]c2ccccc12	-31	2	0	-5	-3	-1
CCN(CC)C(=O)CSc1nc2cc3c(cc2c(=O)n1Cc1ccco1)OCO3	2	1	-1	10	-11	0
Clc1ccc(-c2ccc(/C=N/Nc3nncc(-c4ccccc4)n3)o2)cc1	-2	4	0	0	3	1
CN(C)c1ccc(/C=C/c2ccc3c4ccccc4ccc3[n+]2-c2ccccc2)cc1	37	40	16	6	-6	98*
O=C(O)CCN1C(=O)/C(=C2\C(=O)N(Cc3ccccc3Cl)c3ccccc32)SC1=S	30	89*	98*	nt	16	80*
CCCCN1C(=O)C(CC(=O)NCCCN(C)C)CC(C(=O)N(C(C)C)C(C)C)=C1C (stereo unspecified)	-4	nt	nt	nt	nt	-3
CNNC(=O)C(=O)NNS(=O)(=O)c1ccccc1	-2	1	4	-6	2	0
Cc1ccc(C(=O)O)cc1N1C(=O)c2cccc3c([N+](=O)[O-])ccc(c23)C1=O	15	60*	1	10	-27	0
COc1ccc(C(=O)Nc2ccc(NC(=O)c3cccs3)cn2)cc1	46*	9	1	-1	4	1
Cc1ccc(NC(=O)CN2C(=O)S/C(=C/c3ccc(-c4cccc(C(=O)O)c4)o3)C2=O)cc1	17	56*	40*	65*	nt	64*
Cc1ccc(NC(=O)C2CCN(C(=O)c3cccs3)CC2)c(C)c1	3	2	-2	99*	3	-3
O=C(c1ccc(-c2nnc(Nc3cccc(Cl)c3)c3ccccc23)cc1)N1C[C@H]2C[C@H](C1)c1cccc(=O)n1C2	7	74*	2	3	7	20
Cc1ccc(C(=O)c2c(C)oc3c2C(=O)C(=O)c2ccccc2-3)cc1	18	52*	17	-7	2	4
Cc1cc2cc(CNC(=O)c3ccc4c(c3)OCO4)ccc2n1C	-22	-5	0	-1	-13	55*
O=C(CSc1nc2ccccc2n1CCc1ccccc1)c1ccc(O)c(O)c1	73*	97*	83*	69*	nt	79*
O=C1C=CC2=C3c4cc(O)c(O)cc4CC3(O)COC2=C1O (stereo unspecified)	58*	91*	11	42	nt	67*
O=C1NC(=S)S/C1=C\C=C\c1ccc([N+](=O)[O-])o1	97*	91*	66*	87*	nt	82*
CC(=O)Nc1ccc(S(=O)(=O)N2C(C)CCCC2C)cc1 (stereo unspecified)	-3	-1	1	-13	-8	-1
CN(C)S(=O)(=O)n1cc(/C=C(\NC(=O)c2ccccc2Cl)C(=O)N2CCCC2)c2ccccc21	7	-3	0	-5	-2	0
CCCCOc1ccc(-c2nnc(-c3ccncc3)o2)cc1	0	2	-1	-7	-15	-1
Oc1ccc(NCc2ccccc2OCc2ccccc2)cc1	57*	-22	3	-10	0	24
O=C(CSc1ncnc2nc[nH]c12)c1ccc2ccccc2c1	-21	-7	0	4	-5	1
SMILES	SUMO1-SIM PPI	DNMT1 block	STEP inh	Scp1 inh	Rpn11 block	LMPTP inh
COc1ccc(C2OC(=O)CC2C(=O)NCc2ccc(Cl)cc2)cc1OC (stereo unspecified)	1	-1	10	-4	0	-1
COc1cc(OC)cc(C(=O)NCC(=O)Nc2ccc(OC)c(Cl)c2)c1	3	-2	0	9	4	0
CCC1(C)NC(=O)N(CC(=O)Nc2sc3c(c2C(=O)OC)CCCCC3)C1=O (stereo unspecified)	3	-6	1	1	1	1
Nc1c(C(=O)NCc2ccco2)c2nc3ccccc3nc2n1CCc1ccc(F)cc1	10	7	2	-18	43*	2
COCc1ccc(C(=O)N2CCCC(Nc3ccc(C(C)C)cc3)C2)o1 (stereo unspecified)	2	-1	2	-7	-4	0
N#Cc1c(-c2ccccc2)nc(SCC(=O)N2c3ccccc3Sc3ccccc32)[nH]c1=O	47*	5	-4	-2	6	4
CCCCNc1c(-c2ccc(OC)c(SC3CCCCC3)c2)nc2ccc(C)cn12	-21	-17	6	23	8	10
O=C(CCCN1C(=O)c2ccccc2C1=O)Nc1nnc(C2CC2)s1	-6	-2	-1	3	-3	2
CC[n+]1c(/C=C/N(C)c2ccccc2)n(-c2ccccc2)c2ccc(-c3nc4ccccc4s3)cc21	-84	-1	10	32	-2	83*
COCCNC(=S)NC1CC2CCCC(C1)N2Cc1cccs1 (stereo unspecified)	0	2	-3	-1	3	-1
COC(=O)c1nn(-c2ccccc2)c(Sc2ccc(OC)cc2)c1/C=N/O	-4	-2	2	-9	-1	0
NC(=O)c1c(NC(=O)c2ccc(S(=O)(=O)N3CCOCC3)cc2)sc2c1CCCCC2	-2	-3	1	-8	3	1
NC(=S)N=Nc1c(O)cc(O)c2[nH]c(=O)ccc12	69*	66*	39	85*	-13	14
CCCCCCCC/C=C\CCCCCCCC(=O)O	24	59*	0	-6	13	2
O=C(Nc1nccs1)c1cc(-c2ccccc2)nc2ccccc12	-4	-1	-2	-5	-8	3
